NR2E3 ag-1 – NR2E3 (human) agonism. 0.12% of 320,000 active. AID 2300. Q9Y5X4. inhibition of corepressor binding, % at 4.78 µM. GST-NR2E3/biotin-RetCOR TR-FRET, 1536-well;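 active = percent inhibition above the cutoff of mean plus 3 SD of all tested compounds, set per screening campaign, cut at about 20% in these data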;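 note: 0% = DMSO wells and 100% = biotin wells as full block of FRET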
Target sequence (Q9Y5X4 whole entry, looked up): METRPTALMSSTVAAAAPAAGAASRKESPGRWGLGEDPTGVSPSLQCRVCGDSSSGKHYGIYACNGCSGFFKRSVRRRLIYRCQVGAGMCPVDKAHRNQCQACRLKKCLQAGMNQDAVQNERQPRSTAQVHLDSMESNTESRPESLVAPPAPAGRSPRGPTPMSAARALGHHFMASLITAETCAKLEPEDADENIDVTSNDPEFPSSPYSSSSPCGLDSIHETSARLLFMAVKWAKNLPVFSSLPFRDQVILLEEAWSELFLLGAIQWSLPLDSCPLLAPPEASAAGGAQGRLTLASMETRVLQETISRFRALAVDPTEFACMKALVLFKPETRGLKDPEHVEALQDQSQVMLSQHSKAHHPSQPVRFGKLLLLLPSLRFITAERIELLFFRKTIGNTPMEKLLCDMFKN
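Material: NR2E3–RetCOR corepressor complex | Quantity: 1.35 nM GST-tagged NR2E3 final | Schedule: 5 h at 4 °C | Replication: Singlicate compound wells | Reagent: RetCOR corepressor, biotinylated, 7 nM | Controls: Biotin wells as high control, 0.6% DMSO wells as low control | Signal: TR-FRET, Eu(K)-anti-GST donor, streptavidin-D2 acceptor, ex 340, em 617/671 nm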
GalR3 antagonist – blocks the human galanin receptor 3 | O60755 | HEK293 GalR3-CNG cAMP membrane potential fluorescence; galR3 body fused to GalR1 C-terminus | inhibition, % at 3 µM | 0.44% of 360,000 active;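 active = inhibition above the screen-wide average plus 3 SD, cut at about 13% in these data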;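 note: forskolin and galanin both at EC90 stimulate the cells; cAMP rise reported by CNG channel membrane potential dye signal; 0% = forskolin plus galanin with DMSO and 100% = forskolin alone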
Target sequence (O60755 1-299 limits assumed): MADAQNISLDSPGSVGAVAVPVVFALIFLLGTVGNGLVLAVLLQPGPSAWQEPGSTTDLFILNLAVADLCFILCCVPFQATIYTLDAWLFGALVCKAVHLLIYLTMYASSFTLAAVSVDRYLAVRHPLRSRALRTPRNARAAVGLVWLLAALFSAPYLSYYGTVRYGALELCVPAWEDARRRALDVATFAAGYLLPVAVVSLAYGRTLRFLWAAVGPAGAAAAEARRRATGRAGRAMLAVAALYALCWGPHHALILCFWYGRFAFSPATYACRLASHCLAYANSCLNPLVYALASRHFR
NR2E3 ag-2 – activates human NR2E3 receptor. Q9Y5X4. 0.35% of 360,000 active. CHO-S Gal4-NCOR/VP16-NR2E3 two-hybrid, luciferase. inhibition of corepressor binding, % at 3.98 µM;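 active = inhibition above the mean of all tested compounds plus 3 SD, cut at about 70% in these data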;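 note: 0% = DMSO with NR2E3 transfected cells and 100% = cells lacking NR2E3 construct; higher means lower luciferase signal from less NR2E3 corepressor binding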
FXN GAA850 act – frataxin GAA850 promoter activation; HEK293 lucGAA850 FXN promoter luciferase reporter, 24 h; percent of 10 µM SAHA response; activation, % at 6 µM; 0.56% of 360,000 active;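 active = activation above the average of all compounds screened plus 3 SD, cutoff fixed separately per campaign, cut at about 7.5% in these data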;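 note: 0% = DMSO wells and 100% = 10 µM SAHA wells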
HIV Env fusion – HIV envelope-mediated fusion inhibition. HeLa-JRFL Env/CEM21 cell fusion, luciferase. inhibition, % at 12.3 µM. 1.1% of 360,000 active;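 active = mean replicate inhibition score of at least 50 and every replicate individually at or above 50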;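 note: 0% = plate neutral controls and 100% = maraviroc near 300 nM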
V-ATPase pHluor – alters yeast V-ATPase proton transport; S. cerevisiae, pHLuorin cytosolic pH fluorescence; response, % at 10 µM; 0.37% of 350,000 active; in the data active = response mostly above about 7.3%, no sharp cut-off; inactive = mostly below about 5.4%; note: actives read high
Starred values were filed as active, the others as inactive; u = inconclusive; x = not tested or not shown; ! = not confirmed by another sample; [ ] = remark or other dose. This is a sample that favours compounds with a hit; in the whole collection about 2.2% have one here.

SMILES	NR2E3 ag-1	GalR3 antagonist	NR2E3 ag-2	FXN GAA850 act	HIV Env fusion	V-ATPase pHluor
C[C@@H]1CN([C@H](C)CO)C(=O)c2cc(NS(=O)(=O)c3ccc(Cl)cc3)ccc2O[C@@H](C)CCCCO[C@@H]1CN(C)Cc1ccc2c(c1)OCO2	x	x	x	x	68*![16.7 µM]	x
CCOC(=O)c1ccc(NC(=S)Nc2ccccc2)cc1	3	-4	-11	3	10	0
CCS(=O)(=O)Nc1ccc2c(c1)C(=O)N(C)C[C@@H](OC)[C@H](C)CN(C(=O)c1ccc3c(c1)OCO3)[C@H](C)CO2	x	x	x	x	3[16.7 µM]	x
O=C1C2C3C=CC(C3)C2C(=O)N1/N=C/c1cn(Cc2ccccc2)c2ccccc12 (stereo not drawn)	-3	-4	19	1	x	13*
C[C@@H]1CN([C@H](C)CO)C(=O)c2cc(NC(=O)Nc3ccc(C(F)(F)F)cc3)ccc2O[C@@H](C)CCCCO[C@H]1CN(C)C(=O)c1ccccc1	x	x	x	x	56*[16.7 µM]	x
O=S(=O)(N[C@@H]1CC[C@H](CCn2cc(-c3ccccn3)nn2)O[C@@H]1CO)c1cccc(Cl)c1	x	x	x	x	3[16.7 µM]	x
CN1CCN(C(=O)C2=C[C@H](c3ccccc3)C[C@H](OCCCCO)O2)CC1	x	x	x	x	-5[16.7 µM]	x
C[C@@H]1CCCCO[C@H](CN(C)C(=O)C2CCCCC2)[C@H](C)CN([C@@H](C)CO)C(=O)c2cc(NS(=O)(=O)c3ccc(Cl)cc3)ccc2O1	x	x	x	x	8[16.7 µM]	x
CCC1(c2ccc(Cl)cc2)NC(=O)N(Cc2ccc(C(=O)OC)cc2)C1=O (stereo not drawn)	1	-2	-25	-2	3	13*
C[C@@H]1CCCCO[C@@H](CN(C)S(=O)(=O)c2cccs2)[C@H](C)CN([C@H](C)CO)C(=O)c2cc(NS(=O)(=O)c3cn(C)cn3)ccc2O1	x	x	x	x	-46[16.7 µM]	x
COc1ccc(OC)c(-n2c(-c3cc(-c4ccc(F)cc4)n[nH]3)n[nH]c2=S)c1	1	15*	-3	5	x	1
COc1ccc2sc(N(CCCN(C)C)C(=O)c3ccc(S(=O)(=O)N4CCc5ccccc5C4)cc3)nc2c1	4	-4	16	2	102*	-4
CC(=O)c1sc(NC(=O)CCNC(=O)c2ccco2)nc1-c1ccccc1	-2	-2	-3	1	62*	-2
Cc1ccc(-c2ccc3c(c2)O[C@@H](CN(C)S(C)(=O)=O)[C@@H](C)CN([C@@H](C)CO)S3(=O)=O)cc1	x	x	x	x	-7[16.7 µM]	x
COc1cccc(OCCn2cc(C(=O)c3ccco3)c3ccccc32)c1	3	-4	-31	0	66*	2
Cc1cc(N)n2ncc(-c3ccccc3)c2n1	-2	-1	-109	3	x	-1
CS(=O)(=O)Nc1ccc2c(c1)[C@H]1C[C@@H](CC(=O)NCc3ccccn3)O[C@H](CO)[C@H]1O2	x	x	x	x	1[16.7 µM]	x
CNC(C)C#Cc1ccc2oc3cccc(OC)c3c(=O)c2c1 (stereo not drawn)	-3	-11	-33	7.8*	-205	2
Cn1cc(Cl)c(C(=O)N/N=C/c2ccc3c4c(cccc24)CC3)n1	-1	x	-104	8.0*	x	11
Cc1c(Cl)cccc1-n1cnc(=O)c2ccccc21	3	-3	-27	-2	14	13*
COc1ccc(C(O)(CCC(C)C)C(CN2CCOCC2)c2ccccc2)cc1 (stereo not drawn)	x	-11	3	1	73*	1
COc1cc(CNCc2ccncc2)cc(Br)c1OCc1ccccc1F	6	-8	30	2	67*	-2
C[C@H](CO)N1C[C@H](C)[C@@H](CN(C)S(=O)(=O)c2cn(C)cn2)OCCCC[C@H](C)Oc2ccc(NC(=O)CCC(F)(F)F)cc2C1=O	x	x	x	x	4[16.7 µM]	x
O=C(CCNC(=O)c1ccc(Br)cc1)NNC(=O)c1ccccc1O	-1	-4	-13	0	-3	3
O=C(N[C@H]1CC[C@@H](CCn2cc(C3(O)CCCC3)nn2)O[C@H]1CO)C1CC1	x	x	x	x	1[16.7 µM]	x
SMILES	NR2E3 ag-1	GalR3 antagonist	NR2E3 ag-2	FXN GAA850 act	HIV Env fusion	V-ATPase pHluor
FC(F)(F)c1ccc(N2CCN(c3cc(-c4ccccc4)nc4ncnn34)CC2)nc1	0	-9	17	1	77*	1
CCCNC(=O)N(C)C[C@H]1Oc2ncc(C#CC3CCCCC3)cc2C(=O)N([C@@H](C)CO)C[C@H]1C	x	x	x	x	-10[16.7 µM]	x
NC(=O)CC(NC(=O)Cc1ccc(Br)cc1)c1ccc(N2CCCCCCC2)c([N+](=O)[O-])c1 (stereo not drawn)	1	-6	-13	3	u	-2
CC(=O)c1ccc(-c2cnc3c(NC=O)cc(-c4ccccc4Oc4ccccc4)cn23)cc1	x	-4	19	-3	56*	x
C[C@@H]1CN([C@H](C)CO)C(=O)c2cc(NC(=O)c3ccccc3)ccc2O[C@@H](C)CCCCO[C@H]1CN(C)S(=O)(=O)c1ccc(Cl)cc1	x	x	x	x	13[16.7 µM]	x
CNC[C@H]1Oc2c(NC(=O)Nc3ccc4c(c3)OCO4)cccc2C(=O)N([C@H](C)CO)C[C@@H]1C	x	x	x	x	64*[16.7 µM]	x
C[C@H](CO)N1C[C@H](C)[C@H](CN(C)C)Oc2cc(C#CC3CCCCC3)ccc2S1(=O)=O	x	x	x	x	5[16.7 µM]	x
COc1cccc(CNc2nc3cc(-c4ccccc4)sc3c(=O)n2C)c1	x	-9	-15	1	63*	x
O=S(Cc1ccc(Br)cc1)Cc1nnc(SCc2c(Cl)cccc2Cl)n1-c1ccccc1 (stereo not drawn)	2	x	25	-6	x	-2
O=C(C[C@@H]1C[C@@H]2c3cc(NC(=O)Nc4ccccc4)ccc3O[C@@H]2[C@@H](CO)O1)NCc1ccccc1	x	x	x	x	59*[16.7 µM]	x
COc1ccc(NC(=O)CCNC(=O)c2ccco2)cc1S(=O)(=O)N(C)C	2	-11	-17	0	-32	-3
COc1ccccc1C(=O)Nc1ccc2c(c1)OC[C@H](C)N(C(C)=O)C[C@@H](C)[C@H](OC)CN(C)C2=O	x	x	x	x	14[16.7 µM]	x
CCN(CC)S(=O)(=O)c1cc(NC(=O)CCNC(=O)c2ccco2)ccc1C	1	-6	0	3	59*	0
COc1ccc(-c2nc(CS(=O)CC(=O)NCc3ccco3)c(C)o2)cc1OC (stereo not drawn)	-2	x	0	-1	73*	-3
O=C(C[C@H]1C[C@H]2c3cc(NC(=O)c4ccc5c(c4)OCO5)ccc3O[C@H]2[C@H](CO)O1)NCc1ccc(Oc2ccccc2)cc1	x	x	x	x	73*[16.7 µM]	x
CC(=O)N1c2ccc(S(=O)(=O)NCCC(=O)N(C)Cc3ccccc3)cc2CC1C (stereo not drawn)	0	-5	-6	-1	4	3
Cc1cc(N2CCN(C(=O)OC(C)(C)C)C[C@H]2C)ccc1N1CCS(=O)(=O)CC1	x	-7	x	x	62*	x
